Measurements: ChEMBL document CHEMBL1121649, “Benz-fused mesoionic xanthine analogues as inhibitors of cyclic-AMP phosphodiesterase” (J Med Chem, 1981)

How the values were obtained:
Format in all cases: protein assay
Heart phosphodiesterase [1] = target: T1, Heart phosphodiesterase (Bos taurus, UniProt Q01061+P14100+E1BN64); test: Inhibition of cAMP phosphodiesterase in bovine heart; conditions: for IC50: read-out: I50
Outline: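 I50 taken from a plot of uninhibited over inhibited velocity (V0/V) against inhibitor concentration, read where V0/V = 2. At least five inhibitor concentrations giving 25–75% inhibition were tested per inhibitor.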

[2] = target: Heart phosphodiesterase (Bos taurus) (UniProt Q01061+P14100+E1BN64); test: Percent inhibition of bovine heart cAMP-phosphodiesterase at 10-20 uM
Heart phosphodiesterase [3] = target: T1, Heart phosphodiesterase; test: Inhibition of bovine heart cAMP-phosphodiesterase (Insoluble)

CCC1C(=O)N(CC2CCCC2)c2sc3ccccc3[n+]2C1=O (stereo not given)
I50 (Heart phosphodiesterase [1]): 102 µM

CCOc1ccc2c(c1)sc1[n+]2C(=O)C(CC)C(=O)N1CC1CCCCC1 (stereo not given)
I50 (Heart phosphodiesterase [1]): 8 µM
inhibition [2]: 40%

CC(C)C1C(=O)N(CC2CC2)c2sc3ccccc3[n+]2C1=O (stereo not given)
I50 (Heart phosphodiesterase [3]): Insoluble

Cn1c(=O)c2nc[nH]c2n(C)c1=O [THEOPHYLLINE]
IC50 (Heart phosphodiesterase [1]): 412 µM

CCC1C(=O)N=C2Sc3ccccc3N2C1=O (stereo not given)
I50 (Heart phosphodiesterase [1]): 467 µM

CCC1C(=O)N(CC)c2sc3ccccc3[n+]2C1=O (stereo not given)
IC50 (Heart phosphodiesterase [1]): 153 µM

CCOc1ccc2c(c1)sc1[n+]2C(=O)C(CC)C(=O)N1CC1CC1 (stereo not given)
I50 (Heart phosphodiesterase [1]): 69 µM

COC(=O)c1cc(=O)n2c(sc3ccccc32)c1C(=O)OC
I50 (Heart phosphodiesterase [3]): Insoluble

CCC1C(=O)N(CC2CC2)c2sc3cc(C)c(C)cc3[n+]2C1=O (stereo not given)
I50 (Heart phosphodiesterase [3]): Insoluble
